# Results published in ChEMBL document CHEMBL4414562, “Discovery of the First in Vivo Active Inhibitors of the Soluble Epoxide Hydrolase Phosphatase Domain” (J Med Chem, 2019).
# The source made the active and inactive calls. No cut-off for these calls is given here.
# Columns and labels:
# [1] = Inhibition of hexa-His-tagged human soluble epoxide hydrolase N-terminal phosphatase domain expressed in Escherichia coli BL21(DE3) pre-incubated for 30 mins before FDP substrate addition by fluorescence based assay
# [2] = target: T1, Bifunctional epoxide hydrolase 2 (Homo sapiens, UniProt P34913); assay: Inhibition of phosphatase activity of full length human soluble epoxide hydrolase pre-incubated for 30 mins before FDP substrate addition by fluorescence based assay
# T1 sequence (P34913 whole entry): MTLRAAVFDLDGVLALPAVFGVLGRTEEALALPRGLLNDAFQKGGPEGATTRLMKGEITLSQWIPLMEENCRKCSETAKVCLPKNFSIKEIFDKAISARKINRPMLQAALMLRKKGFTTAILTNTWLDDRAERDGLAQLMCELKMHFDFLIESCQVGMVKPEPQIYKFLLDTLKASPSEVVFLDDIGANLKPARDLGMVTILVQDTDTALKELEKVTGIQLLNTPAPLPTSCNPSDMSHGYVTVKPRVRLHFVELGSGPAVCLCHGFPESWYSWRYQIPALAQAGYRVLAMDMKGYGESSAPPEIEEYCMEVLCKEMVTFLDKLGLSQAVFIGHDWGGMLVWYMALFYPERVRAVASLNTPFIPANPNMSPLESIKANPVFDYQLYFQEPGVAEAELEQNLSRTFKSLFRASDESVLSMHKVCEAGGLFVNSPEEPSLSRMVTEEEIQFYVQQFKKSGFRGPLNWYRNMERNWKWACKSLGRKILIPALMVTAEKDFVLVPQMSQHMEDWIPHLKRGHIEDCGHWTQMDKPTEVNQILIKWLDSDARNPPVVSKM
# [3] = target: T1, Bifunctional epoxide hydrolase 2; assay: Inhibition of hydrolase activity of full length human soluble epoxide hydrolase pre-incubated for 30 mins before PHOME substrate addition by fluorescence based assay
# Summary of the method: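 Hydrolase assay with 0.1 μM full-length enzyme in Bis-Tris pH 7 containing 0.1 mg/mL BSA and 0.01% Triton X-100. Reaction started with PHOME (50 μM final). Triplicates.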
# [4] = target: T1, Bifunctional epoxide hydrolase 2; assay: Inhibition of hexa-His-tagged human soluble epoxide hydrolase C-terminal hydrolase domain expressed in Escherichia coli BL21(DE3) pre-incubated for 30 mins before PHOME substrate addition by fluorescence based assay
# Homo sapiens [5] = organism: Homo sapiens
# Homo sapiens [6] = organism: Homo sapiens; assay: Induction of stabilization of hexa-His-tagged human soluble epoxide hydrolase N-terminal phosphatase domain expressed in Escherichia coli BL21(DE3) at 50 uM by differential scanning fluorimetry
# [7] = target: T2, Bifunctional epoxide hydrolase 2 (Homo sapiens) (UniProt P34913); assay: Induction of stabilization of hexa-His-tagged human soluble epoxide hydrolase C-terminal hydrolase domain expressed in Escherichia coli BL21(DE3) at 50 uM by differential scanning fluorimetry
# T2 sequence (whole entry): T1 sequence (P34913 whole entry)
smiles,measurement,setting,value
O=C(O)/C=C/c1nc(-c2ccc(Cl)c(Cl)c2)c(-c2ccccc2)o1,IC50,[1],510 nM
N#Cc1cccc(-c2nc(CCC(=O)O)oc2-c2ccccc2)c1,IC50,[1],10000 nM
O=C(O)CCc1nc(-c2ccc(Cl)cc2)c(-c2ccccc2)o1,IC50,[1],3000 nM
O=C(O)CCc1nc(-c2ccc(F)cc2)c(-c2ccccc2)o1,IC50,[1],9000 nM
O=C(O)c1ccc(-c2nc(-c3ccc(Cl)c(Cl)c3)c(-c3ccccc3)o2)cc1,IC50,[1],12000 nM
COc1cccc(-c2oc(CCCC(=O)O)nc2-c2ccc(Cl)c(Cl)c2)c1,IC50,[1],310 nM
Cc1cccc(-c2oc(CCCC(=O)O)nc2-c2ccc(Cl)c(Cl)c2)c1,IC50,[1],310 nM
O=C(O)CCCc1nc(-c2ccc(Cl)c(Cl)c2)c(-c2cccnc2)o1,IC50,[1],4000 nM
O=C(O)CCCc1nc(-c2ccc(Cl)c(Cl)c2)co1,IC50,[1],> 50000 nM
COc1ccc(-c2nc(CCC(=O)O)oc2-c2ccccc2)cc1,IC50,[1],18000 nM
O=C(O)CCCc1nc(-c2ccc(Cl)c(Cl)c2)c(-c2ccccc2F)o1,IC50,[1],310 nM
O=C(O)CCc1nc(-c2cc(Cl)cc(Cl)c2)c(-c2ccccc2)o1,IC50,[1],9000 nM
O=C(O)CCc1nc(-c2ccc(Cl)c(C(F)(F)F)c2)c(-c2ccccc2)o1,IC50,[1],2000 nM
O=C(O)CCc1nc(-c2ccc(C(F)(F)F)cc2)c(-c2ccccc2)o1,IC50,[1],33000 nM
O=C(O)CCCc1nc(-c2ccc(Cl)c(Cl)c2)c(-c2ccncc2)o1,IC50,[1],20000 nM
O=c1c2ccccc2[se]n1-c1ccccc1 [EBSELEN],IC50,[2],420 nM
same,IC50,[3],300 nM
same,IC50,[4],110 nM
same,IC50,[1],290 nM
O=C(O)CCCc1nc(-c2ccc(Cl)c(Cl)c2)c(-c2cccc(C(F)(F)F)c2)o1,IC50,[1],410 nM
O=C(O)CCc1nc(-c2ccccc2Cl)c(-c2ccccc2)o1,IC50,[1],33000 nM
CC(=O)N[C@@H](CSC/C=C(\C)CC/C=C(\C)CCC=C(C)C)C(=O)O,IC50,[2],2040 nM
same,IC50,[3],> 300000 nM
same,IC50,[4],> 300000 nM
same,IC50,[1],550 nM
same,ΔTm,Homo sapiens [5],3.4 °C
O=C(O)CCCc1nc(-c2ccc(Cl)c(Cl)c2)c(Br)o1,IC50,[1],3000 nM
N#Cc1cccc(-c2oc(CCCC(=O)O)nc2-c2ccc(Cl)c(Cl)c2)c1,IC50,[1],120 nM
O=C(O)c1cccc(-c2nc(-c3ccc(Cl)c(Cl)c3)c(-c3ccccc3)o2)c1,IC50,[1],150 nM
O=C(O)CCCc1nc(-c2ccc(Cl)c(Cl)c2)c(-c2cccc(F)c2)o1,IC50,[1],120 nM
N#Cc1ccc(-c2nc(CCC(=O)O)oc2-c2ccccc2)cc1,IC50,[1],44000 nM
C#Cc1cccc(-c2oc(CCCC(=O)O)nc2-c2ccc(Cl)c(Cl)c2)c1,IC50,[1],140 nM
O=C(O)CCc1nc(-c2ccccc2F)c(-c2ccccc2)o1,IC50,[1],40000 nM
O=C(O)CCCc1nc(-c2ccc(Cl)c(Cl)c2)c(-c2cccc(Cl)c2)o1,IC50,[1],230 nM
O=C(O)c1ccccc1-c1nc(-c2ccc(Cl)c(Cl)c2)c(-c2ccccc2)o1,IC50,[1],15000 nM
O=C(Nc1ccc(I)cc1)NC1CCCCC1,Activity,Homo sapiens [6],inactive
same,Activity,[7],Active
O=C(O)CCCc1nc(-c2ccc(Cl)c(Cl)c2)c(-c2cc(F)ccc2F)o1,IC50,[1],280 nM
O=C(O)CCc1nc(-c2ccc(Cl)c(Cl)c2)c(-c2ccccc2)o1,IC50,[1],120 nM
O=C(O)CCc1nc(-c2ccc(Cl)cc2Cl)c(-c2ccccc2)o1,IC50,[1],17000 nM
O=C(O)CCc1nc(-c2cccc(F)c2)c(-c2ccccc2)o1,IC50,[1],7000 nM
